Series [1] deals with T1, Signal transducer and activator of transcription 3 (Homo sapiens, UniProt P40763). Put plainly: Inhibition of STAT3 in human MDA-MB-231 cells assessed as reduction in STAT3 Y705 phosphorylation in cytoplasm at 3 uM incubated for 24 hrs by immunofluorescence staining based fluorescence microscopy. Format: subcellular. The method in brief:
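MDA-MB-231 cells at 1×10^4 per dish, adhered overnight, then exposed to 3.0 µM for 24 h. Fixed in 4% paraformaldehyde and permeabilized with 0.5% Triton X-100. Blocked in 5% BSA for 1 h. Anti-p-STAT3 primary overnight at 4 °C, then Alexa Fluor 546 anti-rabbit for 1 h at RT. Hoechst nuclear stain; imaged by fluorescence microscopy.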

For series [2], the system named is MDA-MB-231. Put plainly: Induction of cell cycle arrest in human MDA-MB-231 cells assessed as G0/G1 phase accumulation at 1 uM incubated for 24 hrs by PI staining based flow cytometry analysis (reference value: 57.99 %). In kind it is functional.
For series [3], the system named is MDA-MB-231. As to the kind of experiment: Induction of apoptosis in human MDA-MB-231 cells assessed as viable cells at 1 uM incubated for 24 hrs by annexin V-FITC and PI staining based flow cytometry analysis (reference value: 93.37 %). In kind it is functional. As to conditions: read-out: Activity.
Series [4] can be described thus: Toxicity in BALB/c mouse xenografted with human MDA-MB-231 cells assessed as effect on body weight loss at 5 to 10 mg/kg, ip administered once daily for 21 days and measured for 21 days. Format: organism-based. As to conditions: in vivo, 504 h, dose 5-10 mg/kg/day, time 21 day. The essentials: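 Female BALB/c nude mice, 5 weeks old (16–18 g), were given 5×10^6 MDA-MB-231 cells subcutaneously. At ~50 mm³, mice were randomized to three groups (n=6): vehicle, 5 or 10 mg/kg i.p. daily for 21 days. Tumor volume (length×width²/2) was measured every 3 days and body weight recorded. Tumors were excised and weighed at the end. TGI derived versus control; mean ± SEM.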

The test system of series [5] is MDA-MB-231. Put plainly: Induction of apoptosis in human MDA-MB-231 cells assessed as late apoptotic cells at 2 uM incubated for 24 hrs by annexin V-FITC and PI staining based flow cytometry analysis (reference value: 3.72 %). Format: functional.
The subject of the next series is Mus musculus. Put plainly: In vivo inhibition of STAT3 in BALB/c mouse xenografted with human MDA-MB-231 cells assessed as reduction in STAT3 Y705 phosphorylation in tumor tissue at 10 mg/kg, ip administered once daily for 21 days and measured on day 21 by immunofluorescent staining based fluorescence microscopy. In kind it is functional, organism-based. As to conditions: dose 10.0 mg/kg/day, time 21.0 day. The method in brief: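 Tumors from the xenograft study (10 mg/kg i.p. daily, 21 days) were sectioned and fixed. Sections were stained with anti-p-STAT3 overnight at 4 °C, then Cy3 anti-rabbit secondary for 40 min at 37 °C. Nuclei stained with DAPI; imaged by fluorescence microscopy. Mean ± SEM, n=4.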

Series [6] relates to MDA-MB-231. As to the kind of experiment: Induction of apoptosis in human MDA-MB-231 cells incubated for 24 hrs by annexin V-FITC and PI staining based flow cytometry analysis. As to conditions: dose 1-4 µM. In kind it is functional, cell-based.
In series [7] the test system is MDA-MB-231. Put plainly: Induction of apoptosis in human MDA-MB-231 cells assessed as late apoptotic cells at 1 uM incubated for 24 hrs by annexin V-FITC and PI staining based flow cytometry analysis (reference value: 3.72 %). Format: functional.
The next series concerns HepG2. As to the kind of experiment: Antiproliferative activity against human HepG2 cells overexpressed STAT3 assessed as reduction in cell growth incubated for 48 hrs by CCK-8 assay. As to conditions: HepG2, 48 h. Format: functional, cell-based. The method in brief: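 Cells seeded at 5000-7000/well and allowed to settle for 8 h at 37 °C, 5% CO2. Graded compound concentrations were then added in triplicate (DMSO <0.1%) for 48 h. Medium was replaced with 10% CCK-8 for 4 h (MDA-MB-231, MDA-MB-468) or 1 h (HepG2), and A450 was read. IC50 is mean ± SD of at least three independent experiments. HepG2 was grown in high-glucose DMEM with 10% FBS.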

The target of series [8] is T2, Signal transducer and activator of transcription 1-alpha/beta (Homo sapiens) (UniProt P42224).
T2 sequence (whole entry): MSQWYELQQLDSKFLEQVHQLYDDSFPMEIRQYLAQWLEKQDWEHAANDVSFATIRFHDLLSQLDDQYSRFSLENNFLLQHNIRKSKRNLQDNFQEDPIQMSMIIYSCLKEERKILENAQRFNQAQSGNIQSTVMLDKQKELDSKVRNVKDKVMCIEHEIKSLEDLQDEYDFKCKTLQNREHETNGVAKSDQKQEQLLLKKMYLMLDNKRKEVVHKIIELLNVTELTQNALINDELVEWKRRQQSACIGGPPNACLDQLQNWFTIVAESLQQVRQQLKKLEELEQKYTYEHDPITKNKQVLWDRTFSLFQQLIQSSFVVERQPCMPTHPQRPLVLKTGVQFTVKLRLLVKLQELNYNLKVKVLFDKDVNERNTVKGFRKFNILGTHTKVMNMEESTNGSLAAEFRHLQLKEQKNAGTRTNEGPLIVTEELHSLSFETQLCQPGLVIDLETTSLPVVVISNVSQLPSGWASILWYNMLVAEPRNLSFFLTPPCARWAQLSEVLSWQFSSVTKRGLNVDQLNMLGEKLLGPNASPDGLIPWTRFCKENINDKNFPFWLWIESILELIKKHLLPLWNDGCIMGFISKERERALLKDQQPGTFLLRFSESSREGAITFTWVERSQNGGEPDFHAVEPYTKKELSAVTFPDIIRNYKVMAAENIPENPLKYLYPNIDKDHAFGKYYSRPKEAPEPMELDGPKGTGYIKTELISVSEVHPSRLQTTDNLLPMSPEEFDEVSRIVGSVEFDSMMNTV
Put plainly: Inhibition of STAT1 in human MDA-MB-231 cells assessed as reduction in STAT1 Y701 phosphorylation at 0.75 to 3 uM incubated for 24 hrs by Western blot analysis. Format: cell-based. As to conditions: dose 0.75-3 µM. The essentials: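 MDA-MB-231 cells treated with a range of concentrations for 24 h. RIPA lysates with PMSF, 40 µg protein/lane, on 10% SDS-PAGE, then PVDF. Blocked in 5% milk/TBST for 2 h. Primary antibodies to STAT3, p-STAT3(Y705), STAT1, p-STAT1(Y701), c-Myc and Cyclin D1 overnight at 4 °C; GAPDH as loading control. HRP secondary for 1 h; ECL detection.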

In series [9] the target is T1, Signal transducer and activator of transcription 3. Put plainly: Displacement of 5-FAM-GpYLPQTV-NH2 from His-tagged STAT3 (unknown origin) (127 to 722 residues) incubated for 30 mins followed by fluorescent peptide probe addition and measured after 1 hr by fluorescence polarization based competition binding assay.
Series [10] has as its system MDA-MB-231. Put plainly: Induction of cell cycle arrest in human MDA-MB-231 cells assessed as S phase accumulation at 2 uM incubated for 24 hrs by PI staining based flow cytometry analysis (reference value: 26.21 %). Format: functional.
For series [11], the system named is MDA-MB-231. As to the kind of experiment: Induction of apoptosis in human MDA-MB-231 cells assessed as early apoptotic cells at 4 uM incubated for 24 hrs by annexin V-FITC and PI staining based flow cytometry analysis (reference value: 2.69 %). In kind it is functional.
The test system of series [12] is MDA-MB-231. As to the kind of experiment: Induction of cell cycle arrest in human MDA-MB-231 cells assessed as G2/M phase accumulation at 4 uM incubated for 24 hrs by PI staining based flow cytometry analysis (reference value: 15.80 %). In kind it is functional.

Activity calls are given as the source filed them. The calls are words filed in the database; no cut-off is given here.

T1 sequence (P40763 whole entry): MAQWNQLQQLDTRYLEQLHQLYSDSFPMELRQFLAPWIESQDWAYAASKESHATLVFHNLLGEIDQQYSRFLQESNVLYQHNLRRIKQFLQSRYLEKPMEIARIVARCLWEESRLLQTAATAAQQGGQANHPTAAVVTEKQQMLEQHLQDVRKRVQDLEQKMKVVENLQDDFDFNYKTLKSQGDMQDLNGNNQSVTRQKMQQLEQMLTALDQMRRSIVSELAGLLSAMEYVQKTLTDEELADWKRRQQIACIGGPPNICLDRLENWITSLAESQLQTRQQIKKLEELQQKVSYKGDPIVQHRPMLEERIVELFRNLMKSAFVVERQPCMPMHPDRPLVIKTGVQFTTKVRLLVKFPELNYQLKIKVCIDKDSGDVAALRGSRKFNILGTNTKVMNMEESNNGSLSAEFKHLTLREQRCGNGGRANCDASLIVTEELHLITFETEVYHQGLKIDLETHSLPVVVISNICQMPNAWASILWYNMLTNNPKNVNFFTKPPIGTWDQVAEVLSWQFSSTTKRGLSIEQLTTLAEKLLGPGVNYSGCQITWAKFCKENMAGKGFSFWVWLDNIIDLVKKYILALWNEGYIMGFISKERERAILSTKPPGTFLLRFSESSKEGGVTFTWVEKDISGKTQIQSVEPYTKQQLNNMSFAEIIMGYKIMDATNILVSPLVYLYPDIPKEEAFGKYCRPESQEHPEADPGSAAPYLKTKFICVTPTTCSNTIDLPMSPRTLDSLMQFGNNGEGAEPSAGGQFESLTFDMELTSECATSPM

For `COc1ccc(NC2=CC(=O)c3cc(C(C)=O)oc3C2=O)cc1`, the inhibition result (in [1]; in the series on Mus musculus) was “Active” in each case. For the same compound, the Activity is 49.42% in the series on MDA-MB-231 [2]; “Non-Toxic” in [4]; 12.69% in the series with MDA-MB-231 [5]; “Dose-dependent effect” with MDA-MB-231 [6]; 6.51% in the series on MDA-MB-231 [7]; 46.21% in the series with MDA-MB-231 [10]. Moreover, the Activity in the series on MDA-MB-231 [11] is reported as 10.25%; in the series with MDA-MB-231 [12], 7.52%. Further, in the series on MDA-MB-231 [3], the viability at 1 µM is 87.9%. The IC50 in the series on HepG2 came out at 1.24 µM; in series [9], 5.18 µM. Further, the inhibition result in series [8] was “inactive”. Further, in series [9] (time 1.5 hrs), the inhibition entry is “Dose-dependent effect”.

The record behind these values is ChEMBL document CHEMBL4765360, “Design, synthesis and biological evaluation of novel potent STAT3 inhibitors based on BBI608 for cancer therapy” (Eur J Med Chem, 2020).
